# RGS4 inh: human RGS4 inhibition; HEK293 M3R/RGS4 inducible, Fluo-4 calcium flux; hits give high values; triggered by carbachol at its EC20; AID 463165; hit rate 0.45% among 310,000; P49798; B-score at 10 µM;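 active means B-score, a plate-corrected calcium signal, over three deviations above library mean, with baseline fluorescence within five deviations of library mean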;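 further: RGS4 expression induced by doxycycline in cells with stable M3 receptor; B-score is computed from the integrated fluorescence ratio over baseline after carbachol; higher B-score means a larger calcium signal and so more RGS4 inhibition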
# PHOSPHO1 inh: blocks human PHOSPHO1 phosphatase activity | Q8TCT1 | recombinant PHOSPHO1, absorbance phosphatase assay | inhibition, % at 13.3 µM | hit rate 1.1% among 290,000; in the data active means inhibition above about 60%
# Target sequence (Q8TCT1 whole entry, looked up): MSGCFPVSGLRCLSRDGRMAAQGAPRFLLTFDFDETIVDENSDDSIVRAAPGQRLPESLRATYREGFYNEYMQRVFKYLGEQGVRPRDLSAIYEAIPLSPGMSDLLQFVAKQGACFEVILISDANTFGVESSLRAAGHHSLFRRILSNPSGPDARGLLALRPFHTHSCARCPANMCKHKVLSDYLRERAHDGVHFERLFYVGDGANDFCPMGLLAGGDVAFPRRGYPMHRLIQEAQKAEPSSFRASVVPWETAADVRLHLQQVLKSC
# RGS4 act: RGS4 potentiation or activation; HEK293 M3R/inducible RGS4, carbachol calcium flux Fluo4; hits give low values; B-score at 10 µM; AID 463111; hit rate 0.92% among 310,000;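 active means B-score of the integrated calcium signal more than 4 SD below the library mean, with starting fluorescence not abnormally high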;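 further: negative B-score means reduced calcium response which marks RGS4 activation or potentiation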
#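 Detection: kinetic calcium fluorescence imaging with Fluo4-AM dye, 2 µM / Material: HEK293 cells with stable M3R and inducible RGS4 / Schedule: recording 10 s baseline at 1 Hz, 100 s post-agonist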
# MrgX1 antagonist: human MrgX1 receptor antagonism, primary screen | MRGX1-HEK293 calcium flux, Fluo-4, BAM8-22 antagonism; hits give low values | B-score at 10 µM | Q96LB2 | hit rate 1.3% among 310,000;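 active means calcium-response B-score plate-corrected more than 3 library SD below zero, starting fluorescence within 5 deviations, no agonist response on first addition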;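 further: peak minus trough fluorescence over baseline after final BAM8-22 challenge near maximal dose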
# Target sequence (Q96LB2 whole entry, looked up): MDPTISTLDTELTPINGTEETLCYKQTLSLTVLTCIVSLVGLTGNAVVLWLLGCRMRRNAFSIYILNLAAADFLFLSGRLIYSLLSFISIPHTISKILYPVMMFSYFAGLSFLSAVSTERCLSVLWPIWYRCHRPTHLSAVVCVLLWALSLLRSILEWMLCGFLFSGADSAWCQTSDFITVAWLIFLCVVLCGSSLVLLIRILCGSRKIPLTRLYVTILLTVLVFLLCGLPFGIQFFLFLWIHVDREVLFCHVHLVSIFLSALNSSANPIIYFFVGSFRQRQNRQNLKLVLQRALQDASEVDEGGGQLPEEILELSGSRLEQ
# MrgX1 ag: human MrgX1 receptor agonism, primary screen; Q96LB2; MrgX1-HEK293 cells, Fluo-4 calcium fluorescence, agonist mode; hits give high values; B-score at 10 µM; hit rate 0.44% among 310,000;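 active means calcium response B-score plate-corrected fluorescence ratio at least 3 library SD, with starting fluorescence B-score inside 5 SD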
#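 Test system: Stable human MrgX1 HEK293 cell line | Schedule: Overnight plating before 1 h dye loading | Read-out basis: Baseline-normalised fluorescence change ratio, B-scored | Detection: Kinetic calcium dye fluorescence, Fluo-4 NW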
# MrgX1 allo act: human MrgX1 positive allosteric modulation, primary screen; Q96LB2; MrgX1-HEK293, Fluo-4 calcium flux, FDSS; hits give high values; B-score at 10 µM; hit rate 0.63% among 310,000;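 active means plate-corrected calcium response at least 3 library SD above typical, normal starting fluorescence, not activating the receptor alone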;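 further: compound read alongside a low EC10 to EC30 dose of BAM8-22 agonist; peak minus trough fluorescence over baseline measured at the second addition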
# RGS4 block valid: RGS4 inhibitor validation. shares compounds with RGS4 inh. hit rate 65% among 1,700. AID 492999. HEK293 M3R/RGS4, carbachol calcium Fluo-4 fluorescence; carbachol added at its EC20; 0 = buffer wells, 100 = carbachol control. calcium response, % at 10 µM;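 active means duplicate-averaged calcium response above the buffer-only control mean plus 5 SD of those controls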;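 further: integrated fluorescence ratio F max minus min over baseline F0; higher response in RGS4-induced cells means RGS4 inhibition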
# RGS4 uninduced: checks RGS4 inhibitor effects in non-induced HEK293 M3R cells | shares compounds with RGS4 inh | carbachol calcium Fluo-4; submaximal (EC20) carbachol stimulus; buffer wells 0%, carbachol control wells 100% | activity (percent), % at 10 µM | hit rate 20% among 1,900; call rule not given here;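 further: RGS4 induction absent so cells express M3R without RGS4; higher means more calcium signal and flags a non-specific hit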
# M3R basal Ca ctr: signal in non-induced cells without carbachol, RGS4 inhibitor counter-screen; calcium response (agonist-mode artifact), % at 10 µM; AID 493001; hit rate 22% among 1,900; shares compounds with RGS4 inh; HEK293 M3R/RGS4 non-induced, Fluo-4 calcium, no carbachol; normalised: buffer wells 0%, carbachol wells 100%;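 active means duplicate-averaged calcium rise in uninduced cells above buffer wells' mean plus 5 SD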
# A number is an active result; 0 = inactive; - = no result shown. An excerpt weighted towards active compounds, which were near 4.5% of everything screened.
SMILES,RGS4 inh,PHOSPHO1 inh,RGS4 act,MrgX1 antagonist,MrgX1 ag,MrgX1 allo act,RGS4 block valid,RGS4 uninduced,M3R basal Ca ctr
Cc1cc(C)[n+](Cc2ccccc2)cc1C(N)=O,0,-,0,0,0,0,-,-,-
O=C(O)c1ncsc1-c1ccccc1,0,0,0,0,0,0,-,-,-
Oc1ccc(N=Nc2cccc(C(F)(F)F)c2)cc1C=Nc1ccc(N2CCOCC2)cc1,9.7,0,0,0,0,0,28%,46%,0
Oc1c(Cl)cc(Cl)cc1C=Nc1ccc(N2CCOCC2)cc1,5,0,0,0,0,0,0,0,93%
Cc1ccc(C(C2=C(O)CC(C)(C)CC2=O)C2C(=O)CC(C)(C)CC2=O)s1 (stereo not drawn),13.7,0,0,0,0,0,35.0%,44.0%,0
COc1ccc2[nH]c(=O)c(CNc3cccc(C)c3)cc2c1,0,0,0,0,0,0,-,-,-
Cc1ccc(-n2ncc3c(=O)[nH]c(SCC(=O)N4CCCc5ccccc54)nc32)cc1,0,0,0,0,0,0,-,0,0
CCn1c(C)c(CS(=O)(=O)c2ccccc2)[nH]c1=O,6.72,0,0,0,0,0,23.5%,0,7.0%
COCCCNC(=O)CCCn1c(=O)[nH]c2ccccc2c1=O,0,0,0,0,0,0,-,-,-
O=C(O)CCc1ccc(-c2ccc(Br)cc2)o1,0,0,0,0,0,0,-,0,0
O=C(NC(C(=O)N/N=C/c1cccc2ccccc12)c1n[nH]c(=O)c2ccccc12)c1ccccc1 (stereo not drawn),14,0,0,0,0,0,24%,30%,0
O=C(CCN1Cc2ccccc2C1)c1ccc2c(c1)OCCO2,17,0,0,0,0,0,95%,0,23%
CCn1c2ccccc2c2cc(/C=N/NC(=O)c3ccccc3)ccc21,0,0,0,0,0,0,0,0,0
CC(C)(C)c1cc(-n2ccnc2)n2ncc(-c3ccc(Cl)cc3)c2n1,4.7,0,0,0,0,0,14%,0,0
O=C(c1ccccc1C(=O)N(c1ccccc1)c1ccccc1)N1CCCCC1,0,0,0,0,0,0,-,-,-
COc1ccc(OC)c(S(=O)(=O)N2CCCC(C(=O)N3CCCCCC3)C2)c1 (stereo not drawn),0,-,0,0,0,0,0,0,13.5%
CC1CCN(C(=O)CC#N)CC1,0,0,0,0,0,0,-,-,-
O=C(Cn1c(=O)oc2ccccc21)N1CCCC1,0,-,0,0,0,0,-,-,-
CSc1nnc(C)c(=O)n1COC(=O)c1ccc(S(=O)(=O)N2CCCC2)cc1,0,0,0,0,0,0,-,-,-
COC(=O)c1c(C)nc2ccccc2c1C(=O)O,0,0,0,0,0,0,-,-,-
OCC1OC(n2cnc3c(NCCc4ccccc4)ncnc32)C(O)C1O (stereo not drawn),6.44,-,0,0,0,0,29.0%,67.5%,0
NC1=NC2(CCC(c3ccccc3)CC2)n2c(nc3ccccc32)N1 (stereo not drawn),5.2,0,0,0,0,0,58%,0,0
O=S1(=O)CCOCCCN1Cc1ccccc1Br,0,0,0,0,0,0,-,-,-
COc1ccc(OC)c(S(=O)(=O)N2CCCC(C(=O)N3CCCC3)C2)c1 (stereo not drawn),0,0,0,0,0,0,0,0,0
Cc1ccc(/C=C2/NC(=O)N(Cc3ccccc3)C2=O)o1,5,0,0,0,0,0,0,0,36%
SMILES,RGS4 inh,PHOSPHO1 inh,RGS4 act,MrgX1 antagonist,MrgX1 ag,MrgX1 allo act,RGS4 block valid,RGS4 uninduced,M3R basal Ca ctr
Oc1ccc(-c2nc(-c3ccc(O)c(O)c3)cs2)cc1,0,0,0,0,0,0,0,0,0
CC(=O)NCCN1C(=O)S/C(=C\c2cccs2)C1=O,0,0,0,0,0,0,-,-,-
CNc1nc(N)c([N+](=O)[O-])c(NC2CCCCC2)n1,6,0,0,0,0,0,32%,39%,0
CCN(Cc1ccccc1)C(=O)Cn1c(=O)n(CC(=O)N2CCCCC2)c(=O)c2sccc21,0,0,0,0,0,0,-,43.5%,0
Cc1cc(C)c2nc(NNC(=O)c3ccc(S(=O)(=O)N4CCc5ccccc5C4)cc3)sc2c1,6.49,0,0,0,0,0,11.0%,0,0
COc1ccccc1CN(Cc1cc2cc3c(cc2[nH]c1=O)OCCO3)Cc1nnnn1Cc1ccco1,19,0,0,0,0,0,7.5%,0,12%
Cc1cccc(N2C(=O)/C(=C\c3ccc(C(=O)O)cc3)c3ccccc3C2=O)c1,10,0,0,0,0,0,38%,0,0
COC(=O)C1=C(CS(=O)(=O)c2ccc(OC)c(OC)c2)NC(=O)NC1c1ccc(O)c(OC)c1 (stereo not drawn),19.3,0,0,0,0,0,6.0%,0,0
COc1cc(NC(=S)N2CCN(S(C)(=O)=O)CC2)cc(OC)c1,0,0,0,0,0,0,-,-,-
Cc1ccc(N2C(=O)/C(=C/c3cccnc3)SC2=S)cc1,0,0,0,0,0,0,-,0,0
COc1cc(OC)c(N(C)C(=O)c2cc3c(s2)-c2ccccc2S(=O)(=O)C3)cc1Cl,17.1,-,0,0,0,0,27.5%,50.5%,0
O=C(C1CCC(=O)N(C2CC2)C1)N1CCC(Oc2cccc(F)c2)CC1 (stereo not drawn),0,0,0,0,0,0,-,-,-
COc1ccc(CC(=O)N[C@@H](CCSC)C(=O)N2CCC3(CC2)NCCc2[nH]cnc23)cc1,0,0,0,0,0,0,-,-,-
CC1=NN(c2ccc(C(=O)O)cc2)C(=O)/C1=C\c1ccc(OC(=O)c2cccs2)cc1,13.2,0,0,0,0,0,23.5%,0,0
O=C(CSc1nnc(-c2cccnc2)n1Cc1ccco1)NCc1ccc2c(c1)OCO2,0,0,0,0,0,0,-,-,-
CCOC(=O)[C@H]1[C@H]2COc3cc(OC)ccc3[C@@H]2N2C(=O)N(c3ccc(Cl)cc3)C(=O)[C@@]12C,0,0,0,0,0,0,0,0,0
COc1ccc(C)cc1S(=O)(=O)N1CCCC(C(=O)N2CCOCC2)C1 (stereo not drawn),0,0,0,0,0,0,0,0,0
COC(=O)C[C@H]1c2cc(C(F)(F)F)ccc2S(=O)(=O)N1c1ccc(N(C)C)cc1,0,-,0,0,0,0,-,-,-
CCN(CC)S(=O)(=O)c1ccc(NC(=O)COC(=O)c2ccc(NC(=O)CC#N)cc2)cc1,0,0,0,0,0,0,-,-,-
CCOC(=O)C1=C(C)n2c(s/c(=C/c3cccc([N+](=O)[O-])c3)c2=O)=NC1c1ccc(O)c(OC)c1 (stereo not drawn),33.9,0,0,0,0,0,66.0%,34.5%,20.0%
COc1cc(OC)cc(C(=O)N[C@H](C(=O)NCc2ccc(F)cc2)C(C)C)c1,0,0,0,0,0,0,-,-,-
